Measured values: the EternaBench riboswitch data

Test system: MS2 coat protein
Experiment: apparent Kd, MS2 coat protein; higher = weaker binding; RNA-MaP array; FMN 200 µM where present
Outline: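 Green signal was scaled to red-channel RNA signal and control-cluster median Fmax, and the apparent Kd was taken as the median of filtered per-cluster binding-curve fits. The binding series used SNAP-549-labelled MS2 coat protein from 0.7 or 1.5 nM, doubling to 3 µM, on designs transcribed by stalled E. coli RNA polymerase on Illumina sequencing-chip clusters. Each series ran without and then with constant ligand in 100 mM Tris-HCl pH 7.5, 80 mM KCl, 4 mM MgCl2, BSA, DTT, yeast tRNA and Tween-20.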

[1] = designed as: OFF switch for flavin mononucleotide, no ligand
[2] = ligand present: flavin mononucleotide, designed as: OFF switch for flavin mononucleotide
[3] = designed as: ON switch for flavin mononucleotide, no ligand
[4] = ligand present: flavin mononucleotide, designed as: ON switch for flavin mononucleotide

Sequence	apparent Kd [1] [nM]	apparent Kd [2] [nM]	apparent Kd [3] [nM]	apparent Kd [4] [nM]
GGGCCGGUGGAGAAGGAGCUUACGAAACGUAGGCUAGGAUAUCCACAUGAGGAUCACCCAUGUGGGAAUAUCUGAUUUUCACAG	4.4	4.48		
GGGCCGUAGUAGAAGGGAUAUACGAUAGGUAUAUCAGGAUAUACAUGAGGAUCACCCAUGUUCUAACAGUGAUGGUCCUCCCUA	173	374		
GGGCCGUAGUAGAAGGGAUAUACGAUUGGUAUAUCAGGAUAUACAUGAGGAUCACCCAUGUUCUAACAGUGAUAGUCCUCCCUA	23	54.8		
GGGCGUGAAGGAUAUACAUGAGGAUCACCCAUGUGGGAGGAGAGUGGUGAGGAGGCUGGUAGAAGGUCAGGAGG	39.1	32.9		
GGGCUGUCAGGAUAUGGGUCUGGGUCUGAAAGGGCUCGGGCUCAGAAGGGACAUGAGGAUCACCCAUGUGGCCC	35.2	36.4		
GGGCUUUGGGAGAAGGUACAAUAAAUUAGGAGAACAUGAGGAUCACCCAUGUAAGGAUAUCCCAUGUUGUAUUAUGGUACAACC	519	273		
GGGUACAACGGAGGAUAUCAUGUAAAUACAUGAGGAUCACCCAUGUCGAUGGAGACAUCGGAGAUUGAGAAGGCCGAUGUACCG			160	8.88
GGGUACAUCGGAGGAUAUCAUGAAAAUACAUGAGGAUCACCCAUGUCGAUGGAGACAUCGGAGAUUGAGAAGGCCGAUGUACCG			11.9	6.01
GGGUACAUCGGAGGAUAUCAUGUAAAUACAUGAGGAUCACCCAUGUCGAAGGAGACAUCGGAGAUUGAGAAGGCCGAUGUACCG			87.7	579
GGGUACAUCGGAGGAUAUCAUGUAAAUACAUGAGGAUCACCCAUGUCGACGGAGACAUCGGAGAUUGAGAAGGCCGAUGUACCG			42.2	367
GGGUACAUCGGAGGAUAUCAUGUAAAUACAUGAGGAUCACCCAUGUCGAUGGAGACAUCGGAGAUUGAGAAGGCCGAUGUACCC			178	9.58
GGGUACAUCGGAGGAUAUCAUGUAAAUACAUGAGGAUCACCCAUGUCGGUGGAGACAUCGGAGAUUGAGAAGGCCGAUGUACCG				12.7
GGGUACAUCGGAGGAUAUCAUGUAAUUACAUGAGGAUCACCCAUGUCGAUGGAGACAUCGGAGAUUGAGAAGGCCGAUGUACCG			316	12.4
GGGUAGUGAGGAUAUCGUUGUUAGGAGGAGAAGGUAGGAGGCGAGAAGGCACAUGAGGAUCACCCAUGUAUGAG	31	28.1		
GGGUGACAUGAGGAUCACCCAUGUCAGGAUAUGAUACUAUGUACUUCGGUACAUAGUAUCAGAAGGGACAUCAU	284	29.9		
GGUACCAUCACAGGAUAUGCUUUUCUUUGGGAAGCAGAAGGGUGUAACAUGAGGAUCACCCAUGUGGUGCCAGGGCGUUAGCCC			188	16.8
GGUACCAUCGCAGGAUAUGCUAGGGUUUCCUUAGCAGAAGGGUGAUAACAUGAGGAUCACCCAUGUGGUACCGGGCGUGAGCCC			95	1160
GGUACCAUUACAGGAUAUGCUUUCCUUUGGAAAGCAGAAGGGUGUAACAUGAGGAUCACCCAUGUGGUGCCAGGGCGUGAGCCC			659	182
GGUACCUUUACAGGAUAUGCUAGGGUUUCCUUAGCAGAAGGGUGAUACAUGAGGAUCACCCAUGUGGUGCCAGGGCGUGAGCCC			117	341
GGUACCUUUACAGGAUAUGCUAUCCUUUGGGUAGCAGAAGGGUGAUACAUGAGGAUCACCCAUGUGGUGCCAGGGCGUGAGCCC			93.2	313
GGUACUCAAAGAGUACCAAUACGAACAUGAGGAUCACCCAUGUAGGAUAUGCUACUCAAAGAGUAGCAGAAGGACAUGUACCUA	17.5	99.2		

Sequence	apparent Kd [1] [nM]	apparent Kd [2] [nM]	apparent Kd [3] [nM]	apparent Kd [4] [nM]
GGUACUCAAAGAGUACCACUACGAACAUGAGGAUCACCCAUGUAGGAUAUGCUACUCAAAGAGUAGCAGAAGGACAUGUGCCUA	17.9	123		
GGUCCACAUGAGGAUCACCCAUGUUAGGAUAUCUCGCCCGAGUCGUUAUGGGCCGGGCAGAGAAGGAAUGUGAA	21.7	20.2		
GGUCCGAGUGUGAGGAUAUGCUGGUCCUUGGAUCAGCAGAAGGCACAUGAGGAUCACCCAUGUGGAGACGGACC	206	538		
GGUCGUCACAUGAACAUGAGGAUCACCCAUGUAAAUUCUCAUGAGGAUAUGGAUCCUAAUUGGAUCCAGAAGGCAUGGACGACC			1090	333
GGUCUUCAAGUCAGGAUAUCGUCUAAUAGAUAUAACGAGAAGGGACAUGAGGAUCACCCAUGUCGUCUCAUCAG	23.6	69.1		
GGUGAAUGAACAUGAGGAUCACCCAUGUACAGGAAACUGAAUGAGGAUAUCCAUAGCAAAGCUAUGGAGAAGGUAUGGGUCACC			40.5	44.9
GGUGCAUAUGAGAAGGCGAUCAUGAAACAUGAUCGAGGAUAUCAUGUAAACAUGAGGAUCACCCAUGUAUGGGAAUAAUGCACC			112	10.4
GGUGCGUCUGUGAGGAUAUGCUGGUCCUUGGAUCAGCAGAAGGCACAUGAGGAUCACCCAUGUGGUGUCGUACC	233	129		
GGUGGACAUGAGGAUCACCCAUGUGAGGAUAUCGGCCGGCUCGUGGUGGCUGGCUUCUCGAGAAGGCGCAUAGU	69.4	118		
GGUGGACAUGAGGAUCACCCAUGUGAGGAUAUCGGCCGGUUCGCGGUGGCUGGCGUCUCGAGAAGGCACAUAGU	99.1	139		
GGUGGACAUGAGGAUCACCCAUGUGAGGAUAUCGGCUGGCUAGCGGCGGAUGGCUUCUCGAGAAGGCGCAUUGU	86.4	75		
GGUGGACAUGAGGAUCACCCAUGUGAGGAUAUCGGCUGGUACGUGUUGGCUGGCAUCUCGAGAAGGCACAUAGG	166	49.3		
GGUGGACAUGAGGAUCACCCAUGUGAGGAUAUCGGCUGGUACGUGUUGGCUGGCAUCUCGAGAAGGCACAUAGU	80.9	180		
GGUGGCGACGAGAAGGUUCACACAUGAGGAUCACCCAUGUAUGACAUGAGGAUCACCCAUGUAAGGGAGGAUAUUGGAUUUACC	92.8	91.4		
GGUGUGUUAGGAUAUCGCGGCGGCGGCGUUUGUUGUUGUUGUGAGAAGGAACAUGAGGAUCACCCAUGUGCGCC	27.3	75.5		
GGUUAAUAUCGAGGAUAUGUCUAGACACAUGAGGAUCACCCAUGUAUGUGUAUAGAAGGCGAUAUUAACAGCAUGUUACAUGCU			40.8	16
GGUUGGCGAGGAUAUACAUGAGGAUCACCCAUGUGGUCCUAAGAUAAAAUAGACCUUUGUAGAAGGCGCGGGUC	136	122		
GGUUGGCGAGGAUAUACAUGAGGAUCACCCAUGUGGUCCUGCGGUGGUGUCGCCCUUUGUAGAAGGCGCGGGUC	59.1	56.6		
GGUUGGCGAGGAUAUACAUGAGGAUCACCCAUGUGGUCCUGUGGCUGAUCUUGCCUUUGUAGAAGGCGCGAAUC	25.4	103		
GGUUGUCAUAGUCAUCCUUAACGAACAUGAGGAUCACCCAUGUAGGAUAUGCUACUCAAAGAGUAGCAGAAGGGCGUGUGUCUU	56.6	62.9		
GGUUGUCAUCGUCAUCCUUUCGGUACAUGAGGAUCACCCAUGUAGGAUAUGCUGCUCUCGGUGUGGCAGAAGGGCGUGUGUGUU	24.4	39.5		
